Measurements from ChEMBL document CHEMBL4219224, “Structure based drug design and in vitro metabolism study: Discovery of N-(4-methylthiophenyl)-N,2-dimethyl-cyclopenta[d]pyrimidine as a potent microtubule targeting agent” (Bioorg Med Chem, 2018).

How the values were obtained:
HeLa [1] = assay: Antiproliferative activity against human HeLa cells by SRB assay; format: functional, cell-based
[2] = Resistance index, ratio of IC50 for human SKOV3-MDR1-M6/6 cells to IC50 for human SKOV3 cells; format: functional
In short: (§1)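 Antiproliferative IC50 by SRB assay (cellular protein) in each isogenic pair: SK-OV-3 parental versus Pgp-expressing, and parental HeLa versus wild-type βIII-tubulin-expressing HeLa. Rr is the IC50 ratio of the modified line to the parental line. At least three independent experiments, each in triplicate, mean ± SD.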

[3] = Inhibition of bovine brain tubulin polymerization assessed as reduction in tubulin assembly pretreated for 15 mins followed by GTP addition by spectrophotometric method; design: species or system Bos taurus
In short: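 Placed on ice, then 0.4 mM GTP (final) added. Turbidity read at 350 nm after a jump from 0 °C to 30 °C.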

MDA-MB-435 (human) = assay: Antiproliferative activity against human MDA-MB-435 cells by SRB assay
[4] = Antiproliferative activity against human SKOV3-MDR1-M6/6 cells by SRB assay; format: functional
Bos taurus [5] = species on record: Bos taurus; assay: Inhibition of [3H]colchicine binding to bovine brain tubulin at 1 uM measured after 10 mins by scintillation counting method relative to control
In short: (§2)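 Reactions of 0.1 mL held 1.0 μM bovine brain tubulin, 5.0 μM [3H]colchicine, inhibitor at 1.0 or 5.0 μM, colchicine-binding stabilizing components and 5% DMSO, assembled on ice with tubulin added last. Incubated 10 min at 37 °C, stopped with ice water, filtered through DEAE-cellulose filters. Bound radiolabel counted by scintillation.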

SK-OV-3 = assay: Antiproliferative activity against human SKOV3 cells by SRB assay; format: functional, cell-based
[6] = Retention time of the compound in human liver microsomes at 20 uM by LC-MS/MS analysis; format: ADME, microsome
In short: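 Human liver microsomes (both genders; 1.0 mg/mL) in 100 mM PBS pH 7.4 with 3 mM MgCl2 and 10 mM NADPH, preincubated at 37 °C. Reaction started with compound at 20 μM final (from DMSO stock); propranolol 5 μM as control. Aliquots at 0 and 60 min quenched in ice-cold ACN. Analysed by LC/MS/MS on a C18 column, 5–75% B gradient over 30 min, ESI.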

Bos taurus [7] = species on record: Bos taurus; assay: Inhibition of [3H]colchicine binding to bovine brain tubulin at 5 uM measured after 10 mins by scintillation counting method relative to control; in short: as §2
[8] = Induction of microtubule depolymerization in rat A10 cells by indirect immunofluorescence method; format: cell-based
In short: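 A-10 cells, which arrest in interphase, used to score loss of interphase microtubules. EC50 values calculated per an earlier method, minimum of three independent experiments.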

HeLa [9] = assay: Resistance index, ratio of IC50 for human HeLa cells expressing wild type beta3 tubulin to IC50 for human HeLa cells; format: functional; in short: as §1
HeLa [10] = assay: Antiproliferative activity against human HeLa cells expressing wild type beta3 tubulin by SRB assay; format: functional, cell-based

Row | SMILES | IC50 (HeLa [1]) | IC50 [3] | IC50 (MDA-MB-435 (human)) | inhibition (Bos taurus [5]) | IC50 (SK-OV-3) | Retention_time [6] | inhibition (Bos taurus [7]) | EC50 [8] | IC50 (HeLa [10]) | Ratio IC50 [2] | IC50 [4] | Ratio IC50 (HeLa [9])
1 | Cc1nc2c(c(N(C)c3ccc([S+](C)[O-])cc3)n1)CCC2 (configuration not stated) | 6.8 nM | 1100 nM | 7.9 nM | 79% | 12.6 nM | 7.9 min | 93% | 31 nM | 10 nM | 1.6 | 19.9 nM | 1.5
2 | CNc1ccc(N(C)c2nc(C)nc3c2CCC3)cc1 | 31 nM | – | 20 nM | – | 36.3 nM | – | – | 45 nM | – | 1.4 | 49.7 nM | 0.6
3 | Cc1nc2c(c(N(C)c3ccc(O)cc3)n1)CCC2 | – | – | 405 nM | – | – | – | – | 5560 nM | – | – | – | –
4 | Cc1nc2c(c(N(C)c3ccc(N(C)C)cc3)n1)CCC2 | 11.3 nM | 1200 nM | 8.2 nM | 65% | 13 nM | – | 85% | 40 nM | 9.8 nM | 1.7 | 22.6 nM | 0.9
5 | COc1ccc(N(C)c2nc(C)nc3c2CCC3)cc1 | 12 nM | 1600 nM | – | 70% | – | – | 92% | 26 nM | 9.6 nM | – | 16.4 nM | –
6 | Cc1nc2c(c(N(C)c3ccc(S(C)(=O)=O)cc3)n1)CCC2 | – | – | – | – | – | 9.6 min | – | > 10000 nM | – | – | – | –
7 | COc1ccc(/C=C\c2cc(OC)c(OC)c(OC)c2)cc1O [COMBRETASTATIN A4] | – | – | 3.4 nM | – | – | – | – | 13 nM | – | – | 6.6 nM | –
8 | COc1ccc(CN(C)c2nc(C)nc3c2CCC3)cc1 | – | – | 450 nM | – | – | – | – | > 10000 nM | – | – | – | –
9 | Cc1nc2c(c(N(C)c3ccc4c(c3)CCO4)n1)CCC2 | 16 nM | 1200 nM | 12.1 nM | 64% | 18.7 nM | – | 85% | 70 nM | 15.1 nM | 1.6 | 29.8 nM | 0.9

Second part, led by results:

Row | IC50 (HeLa [1]) | IC50 [3] | IC50 (MDA-MB-435 (human)) | inhibition (Bos taurus [5]) | IC50 (SK-OV-3) | Retention_time [6] | inhibition (Bos taurus [7]) | EC50 [8] | IC50 (HeLa [10]) | SMILES | Ratio IC50 [2] | IC50 [4] | Ratio IC50 (HeLa [9])
10 | – | – | – | – | – | – | – | > 10000 nM | – | COc1ccc([C@@H](C)N(C)c2nc(C)nc3c2CCC3)cc1 | – | – | –
11 | – | – | 1220 nM | – | – | – | – | 5120 nM | – | Cc1nc2c(c(N(C)c3ccc(N)cc3)n1)CCC2 | – | – | –
12 | 22.8 nM | 1100 nM | 18.4 nM | 59% | 23.9 nM | – | 83% | 56 nM | 20.6 nM | COc1ccc(N(C)c2nc(C)nc3c2CCC3)cc1C | 2 | 47.5 nM | 0.9
13 | – | – | – | – | – | – | – | > 10000 nM | – | COc1ccc([C@H](C)N(C)c2nc(C)nc3c2CCC3)cc1 | – | – | –
